Source: PubChem
Shown is part of a subset that was picked to be rich in hits.
BB579 growth dn = chemicals that inhibit yeast BB579 growth in restrictive medium (lifespan-shortening candidates); S. cerevisiae BB579 growth, OD615, 48 h; inhibition, % at 10 µM; 0.51% of 140,000 active; AID 804;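 active = inhibition above a set limit, 3 SD over the mean compound inhibition, cut at about 44% in these data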
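System: DeaD yeast strain BB579; buffer or medium: CSMM-D dextrose restrictive medium; technique: OD at 615 nm; schedule: 4 h cell preincubation, 48 h compound exposure, 30 °C humidified; doses: single 10 µM dose; controls: amphotericin B 10 µg/mL, positive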
Yeast life ext = yeast lifespan extension; S. cerevisiae growth with nicotinamide, OD615; deaD strain in restrictive glucose medium; inhibition of the nicotinamide effect, % at 10 µM; 0.68% of 130,000 active;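 active = inhibition above a set limit, placed 3 SD over the median of all compounds, cut at about 26% in these data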;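 note: 0% = nicotinamide-treated wells and 100% = cells grown without nicotinamide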
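assay system = DeaD-strain S. cerevisiae | measured by = absorbance at 615 nm | probe or stimulus = nicotinamide 1.5 mM | buffer or medium = CSMM-D glucose medium, restrictive | times = 48 h at 30 °C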
PostGolgi ctrl = inhibits growth of the yeast control strain; inhibition, % at 10 µM; AID 738; efflux-deficient yeast background strain, growth absorbance A615, 16 h; 5% of 98,000 active
PostGolgi yeast = growth inhibition of a yeast mutant, post-Golgi transport screen; inhibition, % at 10 µM; 0.9% of 98,000 active; post-Golgi transport phenotypic cell assay;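 note: yeast cells grown in 1536-well plates; yeast grown about 18 h at 30C before absorbance read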
* marks the source's active call; other numbers are inactive results; . = not tested or not shown. Cut-off read from the data, not from the text of the source, unless noted: active = inhibition above about 30%; inactive = the rest.

SMILES | BB579 growth dn | Yeast life ext | PostGolgi ctrl | PostGolgi yeast
COc1ccc(C)cc1NC(=O)COC(=O)c1c(C)noc1C | -37 | -26 | 9 | 1
COCC(=O)Nc1nc2ccc(C)cc2s1 | -22 | -8 | 7 | -2
CCN(CC)S(=O)(=O)c1cccc(-c2nnc(SCC#N)n2Cc2ccccc2)c1 | -59 | -2 | 33* | -4
CC1(c2ccccc2)CC(C)(C)N(C(=O)C2CCCO2)c2ccccc21 (centres undefined) | -55 | 21 | 66* | -4
COc1ccccc1N1CCN(C(=O)COc2ccc(Cl)cc2Br)CC1 | -63 | -5 | 68* | 5
Cc1ccc2cc(CCNC(=O)c3ccc(Br)o3)c(=O)[nH]c2c1 | -11 | 14 | 101* | 21
Cc1ccccc1C(=O)NNC(=O)CSc1nnc(-c2ccncc2)n1-c1ccccc1 | -4 | 4 | . | .
O=C(CCCSc1nnnn1-c1cccc2ccccc12)c1ccc(F)cc1 | -32 | -1 | 32* | -5
O=c1c2ccccc2cnn1Cc1n[nH]c(=S)n1-c1ccccc1 | -36 | 8 | . | .
NC(=O)C1CCN(CC(=O)Nc2cccc(C(=O)Nc3cccc(C(F)(F)F)c3)c2)CC1 | -29 | 0 | . | .
O=S(=O)(Nc1ccc(O)c(Sc2nc3ccccc3s2)c1)c1ccc(Cl)cc1 | -67 | -5 | 28 | 37*
COC(=O)CSc1nc(N)c(C#N)c(CC(C)C)c1C#N | -5 | 3 | . | .
CCC(C)NCc1ccc(C(=O)OC)o1 (centres undefined) | -1 | -22 | -5 | -2
Cc1ccc(-n2c(Cc3cccn3C)nnc2SCC(=O)NCc2ccc3c(c2)OCO3)cc1 | -28 | -23 | 32* | 7
O=c1[nH]c(Nc2ccccc2)cc2ccccc12 | 48* | -19 | 4 | 5
CCn1c(Sc2nc(C)nc3scc(-c4cccs4)c23)n[nH]c1=O | 99* | -7 | 102* | 104*
CC(=O)n1c2c(c3ccccc31)OC(N)=C(C#N)C2c1ccc(C(C)C)cc1 (centres undefined) | -82 | 56 | 34* | 18
Cn1c(CO)cnc1SCc1ccc(Cl)cc1 | -26 | -13 | 9 | 2
O=C(O)c1ccc(S(=O)(=O)Cc2ccccc2)cc1 | 4 | -10 | 11 | 4
COc1ccc(C(=O)CSc2nc(N)nc(SC)c2C#N)cc1 | -61 | -26 | 33* | 0
COc1ccc(N2CC(C(=O)Nc3nnc(SCc4ccccn4)s3)CC2=O)cc1 (centres undefined) | -16 | -2 | . | .
Cc1ccc(O)c(NC(=O)c2cc3nc4c(c(C(F)(F)F)n3n2)CCc2ccccc2-4)c1 | -10 | -4 | 35* | 2
CCOC(=O)C(C)/C(C)=N/NC(N)=S (centres undefined) | 3 | 2 | . | .
CCC(C)NC(=O)C1CCN(S(=O)(=O)N2CCCC2)CC1 (centres undefined) | -10 | -9 | 31* | -10
O=C(Cc1cnn(-c2ccccc2)c1)c1ccc(O)c(O)c1O | -20 | -6 | 4 | 1
SMILES | BB579 growth dn | Yeast life ext | PostGolgi ctrl | PostGolgi yeast
O=C1C2CSCN2C(=O)CN1CCCN1CCN(C(c2ccccc2)c2ccccc2)CC1 (centres undefined) | -22 | 0 | . | .
CC1=NOC(=O)/C1=C\c1ccc(-c2ccc(Cl)cc2Cl)o1 | 45* | 5 | 35* | 60*
COc1ccc(S(=O)(=O)N2CCN(C(=O)COc3ccc4c(C)cc(=O)oc4c3)CC2)cc1 | -29 | -25 | 30* | 5
COC(=O)NCC(c1cccnc1)N1CCN(c2ccccc2)CC1 (centres undefined) | 0 | 0 | 6 | -2
CC(=O)N(/N=C1\Sc2ccccc2C1=O)c1ccc(C)cc1C | -58 | -14 | 48* | -7
O=C(O)CCCCCN1C(=O)/C(=C\c2ccncc2)SC1=S | -15 | 52* | . | .
CCn1c(SCC(=O)Nc2cc(OC)ccc2OC)nnc1C1CCCCC1 | -15 | 0 | 3 | 4
NS(=O)(=O)c1ccc(N2N=C(c3ccccc3)CC2c2cccc(F)c2)cc1 (centres undefined) | -18 | 7 | . | .
CCCn1nnc(NC(=O)C(c2ccccc2)c2ccccc2)n1 | -25 | -3 | 8 | 34*
O=C(NCCC1=CCCCC1)C(c1ccccc1)c1ccccc1 | -32 | 0 | 14 | 2
CCCCOc1ccc(C(=O)OC(C)CN(C)C)cc1 (centres undefined) | 0 | -9 | -1 | -1
CN1C(=O)C(O)(CC(=O)c2ccccc2O)c2cc(Br)ccc21 (centres undefined) | 54* | -10 | 5 | -12
Cc1ccc(CSc2ncccc2C(=O)O)cc1 | -8 | -4 | 0 | 2
COc1ccc(S(=O)(=O)N(Cc2cccs2)C2CCCC2)cc1 | -94 | 11 | 31* | -11
COc1cc(NC2c3ccccc3C(=O)N2c2ccc(C)cn2)cc(OC)c1OC (centres undefined) | -38 | 27* | 9 | 1
Cc1ccc(S(=O)(=O)n2nc(OC(=O)c3ccco3)cc2N)cc1 | -30 | 12 | 5 | 7
Cc1cccc(C)c1C(=NCCCN(C)C)c1ccccc1 | -35 | -1 | . | .
O=C(NCc1ccco1)c1cccc2c1C(=O)N(C1CCCCC1)C2 | -38 | 0 | 14 | -5
CC1C(=O)C(C)C(c2ccc3c(c2)OCO3)NC1c1ccc2c(c1)OCO2 (centres undefined) | -35 | -4 | 35* | 4
COc1cc(C(=O)NCCOc2cccc(C)c2)c(Br)c(OC)c1OC | -40 | -3 | 14 | -6
CCn1c(=NC(=O)c2ccc(N3C(=O)CCC3=O)cc2)sc2c(OC)ccc(OC)c21 | -32 | -9 | 16 | 37*
COc1ccccc1NC(=O)c1ccc(Br)o1 | -9 | -14 | -2 | -3
CNc1nc(SCc2ccc(C)cc2)nc2c1CCCC2 | 24 | -11 | 33* | 10
CCNc1ccc(C(=O)OCC(=O)c2cc(C)n(Cc3ccc4c(c3)OCO4)c2C)cc1[N+](=O)[O-] | -14 | 2 | . | .
Cn1c(=O)c2c(nc(SCc3ccccc3)n2Cc2ccc(Cl)cc2)n(C)c1=O | -29 | . | . | .
SMILES | BB579 growth dn | Yeast life ext | PostGolgi ctrl | PostGolgi yeast
CCCSc1nnc(N2C(=O)CC(c3ccsc3)C3=C2CCCC3=O)s1 (centres undefined) | -16 | -8 | 48* | -3
O=C(Nc1cccc(C(F)(F)F)c1)c1ccc(Cn2cc(Br)cn2)o1 | -27 | -23 | 38* | 6
COc1ccc(CNC(=O)/C(C#N)=C2\N=C(NC(=O)c3cccs3)c3ccccc32)cc1 | -13 | -4 | . | .
CCN1CCN(C(=S)c2ccc(Br)cc2)CC1 | -5 | -12 | 10 | -4
C=CCOn1c(=O)c(=O)n(OCc2ccccc2)c2ccccc21 | -39 | -1 | 7 | 14
CN1CCN(C(=S)Nc2cccc(C(F)(F)F)c2)CC1 | -28 | 2 | . | .
CC(C)C(c1nnnn1CC1CCCO1)N1CCN(Cc2ccc3c(c2)OCO3)CC1 (centres undefined) | -75 | 0 | 1 | 0
N=C1CCCN1CC(=O)c1ccc(Br)cc1 | -27 | 1 | . | .
Cc1ccc(C)c(C(=O)NCc2ccncc2)c1 | -27 | -24 | -3 | 35*
CCOC(=O)C1=C(N)OC2=C(C(=O)CCC2)C1c1ccc(C)s1 (centres undefined) | -26 | 7 | 1 | -4
